From ChEMBL document CHEMBL1129572, “Synthesis and pharmacological properties of novel 8-substituted imidazobenzodiazepines: high-affinity, selective probes for alpha 5-containing GABAA receptors” (J Med Chem, 1996)

Experiments:
[1] = target: T1, GABA-A receptor; alpha-1/beta-2/gamma-2 (Homo sapiens, UniProt P14867+P18507+P47870); assay: Binding affinity for human GABA-A receptor alpha-1-beta-2-gamma-2 expressed in L(tk-) cell membranes
T1 sequence (P14867 whole entry): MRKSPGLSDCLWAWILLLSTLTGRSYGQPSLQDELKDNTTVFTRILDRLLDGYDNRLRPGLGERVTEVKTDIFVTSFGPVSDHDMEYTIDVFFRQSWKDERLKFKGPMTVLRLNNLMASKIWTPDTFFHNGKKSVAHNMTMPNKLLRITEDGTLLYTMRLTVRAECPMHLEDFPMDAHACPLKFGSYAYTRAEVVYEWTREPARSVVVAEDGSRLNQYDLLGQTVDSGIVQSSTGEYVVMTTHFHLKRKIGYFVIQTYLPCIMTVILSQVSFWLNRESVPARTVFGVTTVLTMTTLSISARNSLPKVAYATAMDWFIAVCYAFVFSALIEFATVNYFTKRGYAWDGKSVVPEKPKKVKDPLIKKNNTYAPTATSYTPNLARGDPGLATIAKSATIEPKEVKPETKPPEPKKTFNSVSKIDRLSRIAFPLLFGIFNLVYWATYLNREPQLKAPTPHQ
T1 sequence (P47870 whole entry): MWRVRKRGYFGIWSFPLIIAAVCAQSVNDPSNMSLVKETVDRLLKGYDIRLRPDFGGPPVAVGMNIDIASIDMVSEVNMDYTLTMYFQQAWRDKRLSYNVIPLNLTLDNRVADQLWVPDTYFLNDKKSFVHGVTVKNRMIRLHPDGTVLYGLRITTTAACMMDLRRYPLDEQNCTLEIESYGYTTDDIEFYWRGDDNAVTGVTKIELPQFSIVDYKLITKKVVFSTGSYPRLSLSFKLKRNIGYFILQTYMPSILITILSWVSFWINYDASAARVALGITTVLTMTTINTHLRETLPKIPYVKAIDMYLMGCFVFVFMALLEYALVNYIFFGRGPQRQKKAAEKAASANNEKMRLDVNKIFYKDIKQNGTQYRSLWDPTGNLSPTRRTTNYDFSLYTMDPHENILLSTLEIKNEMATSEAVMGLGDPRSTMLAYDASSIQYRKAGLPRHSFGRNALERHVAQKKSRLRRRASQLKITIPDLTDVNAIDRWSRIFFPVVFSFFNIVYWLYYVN
T1 sequence (P18507 whole entry): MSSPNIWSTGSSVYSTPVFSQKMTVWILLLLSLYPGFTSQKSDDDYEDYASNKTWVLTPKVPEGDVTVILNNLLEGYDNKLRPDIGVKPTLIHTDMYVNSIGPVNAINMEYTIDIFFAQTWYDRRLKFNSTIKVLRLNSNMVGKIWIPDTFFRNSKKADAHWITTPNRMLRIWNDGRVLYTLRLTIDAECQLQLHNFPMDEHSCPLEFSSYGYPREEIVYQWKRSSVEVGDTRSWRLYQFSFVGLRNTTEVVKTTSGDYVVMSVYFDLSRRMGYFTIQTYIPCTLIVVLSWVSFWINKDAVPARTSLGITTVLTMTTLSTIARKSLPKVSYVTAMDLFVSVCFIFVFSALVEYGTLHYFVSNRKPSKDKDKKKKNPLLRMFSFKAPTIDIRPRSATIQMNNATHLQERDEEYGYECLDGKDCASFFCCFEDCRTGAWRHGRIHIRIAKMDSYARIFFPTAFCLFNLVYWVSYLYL

[2] = target: T2, GABA A receptor alpha-3/beta-2/gamma-2 (Homo sapiens, UniProt P18507+P34903+P47870); assay: Binding affinity for human GABA-A receptor alpha-3-beta-2-gamma-2 expressed in L(tk-) cell membranes
T2 sequence (P47870 whole entry): T1 sequence (P47870 whole entry)
T2 sequence (P18507 whole entry): T1 sequence (P18507 whole entry)
T2 sequence (P34903 whole entry): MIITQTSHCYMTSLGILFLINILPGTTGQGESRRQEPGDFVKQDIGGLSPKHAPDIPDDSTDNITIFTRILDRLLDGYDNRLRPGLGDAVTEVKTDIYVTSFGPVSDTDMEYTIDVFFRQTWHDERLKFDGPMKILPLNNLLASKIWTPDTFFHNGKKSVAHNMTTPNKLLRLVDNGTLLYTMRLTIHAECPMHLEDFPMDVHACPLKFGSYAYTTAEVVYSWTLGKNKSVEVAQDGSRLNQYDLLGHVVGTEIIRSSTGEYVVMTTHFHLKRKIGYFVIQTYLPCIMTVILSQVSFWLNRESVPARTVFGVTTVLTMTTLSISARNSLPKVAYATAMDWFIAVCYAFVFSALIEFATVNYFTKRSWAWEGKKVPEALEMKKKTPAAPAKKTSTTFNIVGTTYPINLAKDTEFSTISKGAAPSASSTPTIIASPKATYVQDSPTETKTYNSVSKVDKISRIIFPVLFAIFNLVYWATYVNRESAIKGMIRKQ

[3] = target: GABA A receptor alpha-6/beta-2/gamma-2 (Homo sapiens, UniProt P18507+P47870+Q16445); assay: Binding affinity for human GABA-A receptor alpha-6-beta-2-gamma-2 expressed in L(tk-) cell membranes
Sequence of GABA A receptor alpha-6/beta-2/gamma-2 (Q16445 whole entry, one chain of several): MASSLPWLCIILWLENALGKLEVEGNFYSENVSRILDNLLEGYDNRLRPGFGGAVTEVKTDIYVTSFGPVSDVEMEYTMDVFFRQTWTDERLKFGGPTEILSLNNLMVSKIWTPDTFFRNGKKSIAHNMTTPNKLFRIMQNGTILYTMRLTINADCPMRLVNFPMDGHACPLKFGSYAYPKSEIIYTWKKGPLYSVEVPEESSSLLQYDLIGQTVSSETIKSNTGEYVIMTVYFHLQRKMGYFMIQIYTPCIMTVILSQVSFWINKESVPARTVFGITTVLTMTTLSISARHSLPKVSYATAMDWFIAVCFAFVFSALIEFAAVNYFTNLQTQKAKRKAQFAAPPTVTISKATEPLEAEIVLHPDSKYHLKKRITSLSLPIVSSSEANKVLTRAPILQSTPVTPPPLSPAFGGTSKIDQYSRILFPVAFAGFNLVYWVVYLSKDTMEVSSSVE

[4] = Binding affinity for human GABA-A receptor alpha-5--beta-2-gamma-2 expressed in L(tk-) cell membranes
How it was run: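 Competition binding on membranes of Ltk cells expressing human αxβ2γ2 receptors. Radioligand was [3H]Ro 15-1788, or [3H]Ro 15-4513 for α6β2γ2. Ki is the mean of two determinations differing by less than 10%.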

[5] = target: T3, GABA A receptor alpha-2/beta-2/gamma-2 (Homo sapiens, UniProt P18507+P47869+P47870); assay: Binding affinity for human GABA-A receptor alpha-2-beta-2-gamma-2 expressed in L(tk-) cell membranes
T3 sequence (P47870 whole entry): T1 sequence (P47870 whole entry)
T3 sequence (P18507 whole entry): T1 sequence (P18507 whole entry)
T3 sequence (P47869 whole entry): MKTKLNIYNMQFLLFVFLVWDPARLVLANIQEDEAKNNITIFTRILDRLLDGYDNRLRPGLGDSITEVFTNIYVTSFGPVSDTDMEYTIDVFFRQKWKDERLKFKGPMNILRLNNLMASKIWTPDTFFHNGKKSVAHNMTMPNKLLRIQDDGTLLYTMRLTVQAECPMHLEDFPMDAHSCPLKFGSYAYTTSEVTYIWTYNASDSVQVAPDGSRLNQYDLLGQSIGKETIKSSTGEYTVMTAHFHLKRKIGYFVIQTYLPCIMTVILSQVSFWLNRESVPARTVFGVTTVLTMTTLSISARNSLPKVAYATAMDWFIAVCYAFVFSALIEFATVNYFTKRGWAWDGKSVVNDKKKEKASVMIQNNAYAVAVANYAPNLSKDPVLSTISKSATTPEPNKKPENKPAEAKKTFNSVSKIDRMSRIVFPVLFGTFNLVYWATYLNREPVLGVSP

Homo sapiens = species: Homo sapiens; assay: Relative binding affinity for GABA-A receptor alpha-5 over alpha1 subunits
Mus musculus [6] = species: Mus musculus; assay: Anticonvulsant activity against convulsions induced by DMCM; assay type: functional
How it was run: (§1)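 Male NIH/Swiss mice (~30 g) given graded ip doses of zolpidem, flumazenil or vehicle in 10% diluted Emulphor:90% saline. 10 min later they were challenged ip with DMCM (7.5 mg/kg) or the convulsant test ligand (20 mg/kg). Convulsions were observed; N = 5–10 per dose. ED50 came from nonlinear regression.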

Mus musculus [7] = species: Mus musculus; assay: Anticonvulsant activity against convulsions induced by Compound 9; assay type: functional; how it was run: as §1
Mus musculus [8] = species: Mus musculus; assay: Convulsant activity was evaluated; assay type: functional
How it was run: (§2)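 Adult male NIH/Swiss mice (~30 g) got a single ip injection of graded doses (up to 40 or 80 mg/kg) or vehicle, suspended in 10% diluted Emulphor:90% saline with warming and sonication. They were observed 10 min; tonic/clonic convulsions with loss of righting reflex were scored. CD50 is the dose seizing half the maximal number convulsing, by nonlinear regression.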

Mus musculus [9] = species: Mus musculus; assay: Dose required for 50% seizure of maximum number of animals; assay type: functional; how it was run: as §2
[10] = target: T4, Gamma-aminobutyric acid receptor subunit alpha-5 (Rattus norvegicus, UniProt P19969); assay: Inhibition of [3H]flunitrazepam binding to alpha5 GABA-A receptor of rat hippocampal membranes; assay type: cell membranes, Membrane
T4 sequence (P19969 whole entry): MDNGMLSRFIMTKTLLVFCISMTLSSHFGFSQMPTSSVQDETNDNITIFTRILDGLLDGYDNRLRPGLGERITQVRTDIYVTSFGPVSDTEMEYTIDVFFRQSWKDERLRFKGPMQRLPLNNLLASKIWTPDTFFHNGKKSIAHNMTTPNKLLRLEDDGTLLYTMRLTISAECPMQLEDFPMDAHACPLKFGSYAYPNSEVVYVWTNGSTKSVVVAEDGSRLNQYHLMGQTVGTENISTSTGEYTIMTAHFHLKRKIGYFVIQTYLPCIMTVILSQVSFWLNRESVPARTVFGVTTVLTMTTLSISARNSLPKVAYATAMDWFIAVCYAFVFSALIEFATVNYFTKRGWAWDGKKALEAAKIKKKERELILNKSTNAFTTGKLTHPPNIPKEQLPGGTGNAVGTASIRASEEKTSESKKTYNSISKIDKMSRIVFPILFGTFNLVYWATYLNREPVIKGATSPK
How it was run: (§3)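 Male Sprague–Dawley rat hippocampal or cerebellar membranes, washed in 50 mM Tris-citrate pH 7.4. They were incubated with ~1 nM [3H]flunitrazepam (final) plus NaCl, 120 min at 0–4 °C, then filtered. Nonspecific binding was set with 10 µM Ro 15-1788. IC50 used 8–12 concentrations; hippocampal data were fitted two-site (F test). Four experiments, mean ± SEM.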

[11] = target: GABA-A receptor; anion channel; assay: Inhibition of [3H]flunitrazepam binding to GABA-A receptor of rat cerebral membranes; assay type: cell membranes, Membrane; how it was run: as §3
[12] = target: T4, Gamma-aminobutyric acid receptor subunit alpha-5; assay: Inhibition of [3H]flunitrazepam binding to high affinity GABA-A receptor of rat hippocampal membranes; assay type: cell membranes, Membrane; how it was run: as §3
[13] = target: GABA-A receptor; anion channel; assay: (§4) Inhibition of [3H]flunitrazepam binding to low affinity GABA-A receptor of rat hippocampal membranes; assay type: cell membranes, Membrane; how it was run: as §3
[14] = target: GABA-A receptor; anion channel; assay: as §4; assay type: cell membranes, Membrane; how it was run: as §3; remark: listed apart in the source
Mus musculus [15] = species: Mus musculus; assay: Convulsant activity was evaluated in mice; assay type: functional; how it was run: as §2
[16] = target: T4, Gamma-aminobutyric acid receptor subunit alpha-5; assay: Inhibition of [3H]flunitrazepam binding to alpha-5 GABA-A receptor of rat hippocampal membranes; assay type: cell membranes, Membrane; how it was run: as §3
Mus musculus [17] = species: Mus musculus; assay: Proconvulsant potency at which 50% of the animals (mice) convulsed 15 min after receiving PTZ.; assay type: functional; details: read-out: PD50
How it was run: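 Mice got a single ip dose of the ligand or vehicle, then PTZ (40 mg/kg ip) 15 min later, and were observed 10 min. N = 5–10 per group. PD50 is the dose at which 50% of animals convulsed, by nonlinear regression.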

Compound | Ki [1] | Ki [2] | Ki [3] | Ki [4] | Ki [5] | Ratio (Homo sapiens) | CD50 (Mus musculus [9]) | further results
CCc1ccc2c(c1)C(=O)N(C)Cc1c(C(=O)OC(C)(C)C)ncn1-2 | 14.8 nM | 25.3 nM | 22.9 nM | 1.7 nM | 56 nM | 8.6 | – | –
CCOC(=O)c1ncn2c1CN(C)C(=O)c1cc(F)ccc1-2 [FLUMAZENIL] | – | – | – | – | – | – | – | ED50 (Mus musculus [6]): 2.3 mg/kg; ED50 (Mus musculus [7]): 3.8 mg/kg
C#Cc1ccc2c(c1)C(=O)N(C)Cc1c(C(=O)OCC)ncn1-2 | 28.4 nM | 25.8 nM | 28.8 nM | 0.5 nM | 21.4 nM | 60 | 24 mg/kg | Activity (Mus musculus [8]): 70%
C#Cc1ccc2c(c1)C(=O)N(C)Cc1c(C(=O)OC(C)(C)C)ncn1-2 | 26.9 nM | 18.7 nM | 5.1 nM | 0.4 nM | 26.3 nM | 67.3 | 5.9 mg/kg | IC50 [10]: 67.2 nM; IC50 [11]: 79.8 nM; IC50 [12]: 0.6 nM; IC50 [13]: 85.6 nM; IC50 [14]: 70.7 nM; Activity (Mus musculus [15]): 80%; IC50 [16]: 0.33 nM
CCOC(=O)c1ncn2c1CN(C)C(=O)c1cc(N=[N+]=[N-])ccc1-2 [Ro-154513] | – | – | – | 0.26 nM | – | – | – | –
CN1Cc2c(C(=O)OC(C)(C)C)ncn2-c2ccc(Br)cc2C1=O | 11.4 nM | 9.2 nM | 9.4 nM | 0.5 nM | 10.7 nM | 24 | – | –
CCOC(=O)c1ncn2c1CN(C)C(=O)c1cc(CC)ccc1-2 | 20.4 nM | 26.1 nM | 176 nM | 1.5 nM | 27 nM | 13.8 | – | –
CCOC(=O)c1ncn2c1CN(C)C(=O)c1cc(C#C[Si](C)(C)C)ccc1-2 | – | 198 nM | 114 nM | 5 nM | 142 nM | 24 | 70.9 mg/kg | Activity (Mus musculus [15]): 85%
Cc1ccc(-c2nc3ccc(C)cn3c2CC(=O)N(C)C)cc1 [ZOLPIDEM] | – | – | – | – | – | – | – | ED50 (Mus musculus [6]): 0.4 mg/kg; ED50 (Mus musculus [7]): 7 mg/kg
CCOC(=O)c1ncn2c1CN(C)C(=O)c1cc(C#CC[Si](C)(C)C)ccc1-2 | > 300 nM | > 300 nM | > 300 nM | > 300 nM | > 300 nM | – | – | –
CC#Cc1ccc2c(c1)C(=O)N(C)Cc1c(C(=O)OCC)ncn1-2 | 10.1 nM | 16.5 nM | > 100 nM | 1.7 nM | 22.2 nM | 6 | – | –
CN1Cc2c(C(=O)OC(C)(C)C)ncn2-c2ccc(C#C[Si](C)(C)C)cc2C1=O | 197 nM | 255 nM | 58.6 nM | 2.61 nM | 143 nM | 75.5 | 2.3 mg/kg | Activity (Mus musculus [15]): 22%; ED50 (Mus musculus [17]): 40 mg/kg
